ChEMBL document CHEMBL2390875, “Synthesis and pharmacological investigation of new N-hydroxyalkyl-2-aminophenothiazines exhibiting marked MDR inhibitory effect” (Bioorg Med Chem, 2013)
Active and inactive are the calls of the source. The calls are words filed in the database; no cut-off is given here.

What follows are compounds tested on Hepatocyte (assay: Cytotoxicity against Wistar rat primary hepatocytes assessed as change in cell viability at 10 uM after 3 hrs by MTT assay).
Assay type: cell-based
Outline: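 Primary hepatocytes from male Wistar rats (200-250 g), cultured as a monolayer, exposed 3 h to compound or vehicle (control), washed, then incubated with 1 mg/mL MTT for 2 h. Cells lysed in DMSO and absorbance read at 570 nm. Viability expressed as % of control.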

Question: How did the Activity turn out when `COc1ccc(-n2nnc(CCC(O)CN3c4ccccc4S(=O)(=O)c4ccc(N5CCOCC5)cc43)n2)cc1` (stereo not drawn) was run?
Answer: Non-toxic

Question: How did the Activity turn out when `COc1ccc(-n2nnc(CCC(O)CN3c4ccccc4Sc4ccc(N5CCOCC5)cc43)n2)cc1` (racemic) [listing 1 of 2 here] was run?
Answer: Non-toxic

Question: With `COc1ccc(-n2nnc(CCC(O)CN3c4ccccc4Sc4ccc(NCCN5CCOCC5)cc43)n2)cc1` (stereo not drawn) as the compound, how does the Activity read?
Answer: Non-toxic

Question: How did the Activity turn out when `COc1ccc(-n2nnc(CCC(O)CN3c4ccccc4[S+]([O-])c4ccc(N5CCOCC5)cc43)n2)cc1` (stereo not drawn) was run?
Answer: Non-toxic

Question: How did the Activity turn out when `CCN(CC)c1ccc2c(c1)N(CC(O)CCc1nnn(-c3ccc(OC)cc3)n1)c1ccccc1S2` (racemic) was run?
Answer: Non-toxic

These compounds were tested on Hepatocyte (assay: Inhibition of p-gp in Wistar rat primary hepatocytes assessed as inhibition of rhodamine 123 efflux at 10 uM after 3 hrs).
Assay type: cell-based
Outline: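 Collagenase-perfused male Wistar rat hepatocytes plated on collagen and cultured 4 days in supplemented Williams Medium E. Cells preloaded 30 min with 5 µM RH123, then exposed 3 h to compound or 0.1% DMSO vehicle. Cells washed with ice-cold HBSS and lysed in 0.5% Triton X100. Intracellular RH123 read by fluorescence at 519/538 nm. Mean ± SD from three isolations, four wells per condition, Student's t-test.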

Question: How did the inhibition turn out when `COc1ccc(-n2nnc(CCC(O)CN3c4ccccc4Sc4ccc(N5CCOCC5)cc43)n2)cc1` (racemic) [listing 2 of 2 here] was run?
Answer: Active

Question: How did the inhibition turn out when `COc1ccc(-n2nnc(CCC(O)CN3c4ccccc4S(=O)(=O)c4ccc(N5CCOCC5)cc43)n2)cc1` (stereo not drawn) was run?
Answer: Active

Question: How did the inhibition turn out when `COc1ccc(-n2nnc(CCC(O)CN3c4ccccc4Sc4ccc(C(F)(F)F)cc43)n2)cc1` (stereo not drawn) was run?
Answer: Active

Question: `COc1ccc(-n2nnc(CCC(O)CN3c4ccccc4Sc4ccc(N5CCOCC5)cc43)n2)cc1` (single isomer, unassigned; (-)) was tested. Which inhibition did it give?
Answer: Active

Question: How did the inhibition turn out when `COc1ccc(-n2nnc(CCC(O)CN3c4ccccc4Sc4ccc(N5CCOCC5)cc43)n2)cc1` (stereo in doubt; (+)-3h) was run?
Answer: Active

Question: For `COc1ccc(-n2nnc(/C=C\C=C\N3c4ccccc4Sc4ccc(Cl)cc43)n2)cc1`, which inhibition is on record?
Answer: Active

Question: How did the inhibition turn out when `COc1ccc(-n2nnc(CCC(O)CN3c4ccccc4Sc4ccc(NC(C)=O)cc43)n2)cc1` (stereo not drawn) was run?
Answer: Active

Question: With `COc1ccc(-n2nnc(CCC(O)CN3c4ccccc4[S+]([O-])c4ccc(N5CCOCC5)cc43)n2)cc1` (stereo not drawn) as the compound, how does the inhibition read?
Answer: Active

Question: How did the inhibition turn out when `COc1ccc(-n2nnc(CCC(O)CN3c4ccccc4Sc4ccc(N5CCN(C)CC5)cc43)n2)cc1` (single isomer, unassigned; (-)) was run?
Answer: Active

Question: How did the inhibition turn out when `CCN(CC)c1ccc2c(c1)N(CC(O)CCc1nnn(-c3ccc(OC)cc3)n1)c1ccccc1S2` (racemic) was run?
Answer: Active

Question: With `COc1ccc(-n2nnc(CCC(O)CN3c4ccccc4Sc4ccccc43)n2)cc1` (stereo not drawn) as the compound, how does the inhibition read?
Answer: Active

Question: Which inhibition does the source give for `COc1ccc(-n2nnc(CCC(O)CN3c4ccccc4Sc4ccc(N5CCN(C)CC5)cc43)n2)cc1` (single isomer, unassigned; (+)) here?
Answer: Active

Question: How did the inhibition turn out when `COc1ccc(-n2nnc(CCC(O)CN3c4ccccc4Sc4ccc(N5CCN(C)CC5)cc43)n2)cc1` (racemic) was run?
Answer: Active
